# ChEMBL document CHEMBL1145421, “Discovery of novel antitumor antimitotic agents that also reverse tumor resistance” (J Med Chem, 2007)
# Activity calls are given as the source filed them. The rule behind the calls is not given here.
# Experiments:
# HOP-92 = assay: Growth inhibition of HOP92 cells; type: functional; conditions: Homo sapiens
# [1] = Growth inhibition of NCI-H322 cells; type: functional; conditions: Homo sapiens
# COLO 205 = assay: Growth inhibition of COLO205 cells; type: functional; conditions: Homo sapiens
# NCI-H23 = assay: Growth inhibition of NCI-H23 cells; type: functional; conditions: Homo sapiens
# MCF7 [2] = assay: Cytotoxicity against human MCF7 cells after 48 hrs by SRB binding assay; type: functional, cell-based; conditions: MCF7, 48 h
# Summary of the method: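 Drug-sensitive MCF-7 cells seeded at ~15% confluency and allowed 24 h recovery. Exposed 48 h to graded concentrations. Survival measured by SRB binding as % decrease versus ethanol-vehicle controls, mean of triplicate wells.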
# MCF7 [3] = assay: Growth inhibition of MCF7 cells; type: functional; conditions: Homo sapiens
# TK-10 = assay: Growth inhibition of TK10 cells; type: functional; conditions: Homo sapiens
# Malme-3M = assay: Growth inhibition of MALME-3M cells; type: functional; conditions: Homo sapiens
# SW-620 = assay: Growth inhibition of SW620 cells; type: functional; conditions: Homo sapiens
# MDA-MB-435 = assay: Growth inhibition of MDA-MB-435 cells; type: functional; conditions: Homo sapiens
# RXF 393 = assay: Growth inhibition of RXF393 cells; type: functional; conditions: Homo sapiens
# HL-60 [4] = assay: Cell cycle arrest in HL60 cells assessed as accumulation in S phase at 6 uM; type: functional, Homo sapiens
# Summary of the method: (§1)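 HL-60 cells exposed 24 or 48 h to drug or ethanol vehicle. Nuclei prepared by detergent-trypsin method: citrate/sucrose/DMSO buffer, trypsin, then trypsin inhibitor plus RNase A, then propidium iodide with spermine, 30 min at 4 °C. Filtered, resuspended, DNA content measured by flow cytometry. Percentages given for G0/G1, S and G2/M. Mean ± SEM.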
# SR = assay: Growth inhibition of SR cells; type: functional; conditions: Homo sapiens
# MOLT-4 = assay: Growth inhibition of MOLT4 cells; type: functional; conditions: Homo sapiens
# [5] = Growth inhibition of LOX IMV1 cells; type: functional; conditions: Homo sapiens
# Bos taurus = species on record: Bos taurus; assay: Reduction of bovine brain tubulin polymerization
# Summary of the method: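 Bovine brain tubulin was purified by three assembly/disassembly cycles followed by ion exchange. Tubulin at 67 μM (2.5 mg/mL) in 1 M glutamate, pH 6.6, with 4% DMSO was preincubated with compound (2–20 μM) or ethanol for 15 min at 0 °C. Then 0.5 mM GTP was added, samples were warmed to 37 °C, and A340 was followed for about 60 min.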
# NCI/ADR-RES = assay: Growth inhibition of NCI/ADR-RES cells; type: functional; conditions: Homo sapiens
# BT-549 = assay: Growth inhibition of BT549 cells; type: functional; conditions: Homo sapiens
# MDA-N = assay: Growth inhibition of MDA-N cells; type: functional; conditions: Homo sapiens
# CCRF-CEM = assay: Growth inhibition of CCRF-CEM cells; type: functional; conditions: Homo sapiens
# A498 = assay: Growth inhibition of A498 cells; type: functional; conditions: Homo sapiens
# A10 [6] = assay: Induction of microtubule depolymerization in rat A10 cells at 10 uM; type: functional, cell-based
# Summary of the method: (§2)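 Rat A-10 smooth muscle cells were grown to near confluency on glass coverslips and treated for 24 h, with ethanol as control. Microtubules were stained by indirect immunofluorescence using monoclonal anti-β-tubulin and a fluorescein-conjugated anti-mouse IgG, then imaged by confocal laser scanning microscopy.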
# OVCAR-3 = assay: Growth inhibition of OVCAR-3 cells; type: functional; conditions: Homo sapiens
# UACC-257 = assay: Growth inhibition of UACC257 cells; type: functional; conditions: Homo sapiens
# SK-MEL-2 = assay: Growth inhibition of SK-MEL-2 cells; type: functional; conditions: Homo sapiens
# PC-3 = assay: Growth inhibition of PC3 cells; type: functional; conditions: Homo sapiens
# EKVX = assay: Growth inhibition of EKVX cells; type: functional; conditions: Homo sapiens
# SNB-19 = assay: Growth inhibition of SNB19 cells; type: functional; conditions: Homo sapiens
# Hs-578T = assay: Growth inhibition of HS578T cells; type: functional; conditions: Homo sapiens
# K562 = assay: Growth inhibition of K562 cells; type: functional; conditions: Homo sapiens
# NCI-H460 = assay: Growth inhibition of NCI-H460 cells; type: functional; conditions: Homo sapiens
# HCT-15 = assay: Growth inhibition of HCT15 cells; type: functional; conditions: Homo sapiens
# SF-268 = assay: Growth inhibition of SF268 cells; type: functional; conditions: Homo sapiens
# IGROV-1 = assay: Growth inhibition of IGROV1 cells; type: functional; conditions: Homo sapiens
# OVCAR-5 = assay: Growth inhibition of OVCAR5 cells; type: functional; conditions: Homo sapiens
# [7] = Cytotoxicity against Pgp overexpressing human NCI/ADR cells after 48 hrs by SRB binding assay; type: functional, cell-based; conditions: NCI/ADR-RES
# Summary of the method: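 NCI/ADR (Pgp-overexpressing) cells seeded at ~15% confluency and allowed 24 h to attach. Exposed 48 h to graded concentrations, as solubility allowed, without vinblastine. Survival measured by sulforhodamine B binding as % decrease in SRB binding versus ethanol-vehicle controls, mean of three wells per condition.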
# [8] = Growth inhibition of NCI/ADR cells expressing Pgp/MRP1; type: functional, cell-based; conditions: Homo sapiens, NCI/ADR-RES
# Summary of the method: (§3)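 NCI/ADR (Pgp-overexpressing) or MCF-7/VP (MRP1-expressing, Pgp-negative) cells were seeded at about 15% confluency and allowed to attach for 24 h. They were then exposed for 48 h to varying compound concentrations, limited by solubility, without added vinca drug. Survival was read by sulforhodamine B binding against ethanol solvent controls. Each value is the mean of three equally treated wells.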
# NCI-H522 = assay: Growth inhibition of NCI-H522 cells; type: functional; conditions: Homo sapiens
# [9] = Cytotoxicity against MRP1 overexpressing human MCF7/VP cells after 48 hrs by SRB binding assay; type: functional, cell-based
# Summary of the method: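 MCF-7/VP (MRP1-expressing, Pgp-negative) cells seeded at ~15% confluency and allowed 24 h to attach. Exposed 48 h to graded concentrations without vincristine. Survival measured by SRB binding versus ethanol controls.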
# SF-295 = assay: Growth inhibition of SF295 cells; type: functional; conditions: Homo sapiens
# 786-0 = assay: Growth inhibition of 786-0 cells; type: functional; conditions: Homo sapiens
# HL-60 [10] = assay: Growth inhibition of HL60 cells; type: functional; conditions: Homo sapiens
# NCI-H226 = assay: Growth inhibition of NCI-H226 cells; type: functional; conditions: Homo sapiens
# HCT-116 = assay: Growth inhibition of HCT116 cells; type: functional; conditions: Homo sapiens
# UO-31 = assay: Growth inhibition of UO31 cells; type: functional; conditions: Homo sapiens
# DU-145 = assay: Growth inhibition of DU145 cells; type: functional; conditions: Homo sapiens
# MCF7 [11] = assay: Effect on Waf1 protein expression in MCF7 cells after 24 hrs; type: functional, cell-based; conditions: Homo sapiens
# Summary of the method: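 MCF-7 cells exposed 24 h to the indicated concentrations or ethanol control. Cells lysed and protein levels assessed by Western blot. One of two similar experiments.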
# T47D = assay: Growth inhibition of T47D cells; type: functional; conditions: Homo sapiens
# HT-29 = assay: Growth inhibition of HT29 cells; type: functional; conditions: Homo sapiens
# SK-MEL-28 = assay: Growth inhibition of SK-MEL-28 cells; type: functional; conditions: Homo sapiens
# [12] = Growth inhibition of Pgp deficient MCF7/VP cells expressing MRP1; type: functional, cell-based; conditions: Homo sapiens; summary of the method: as §3
# OVCAR-8 = assay: Growth inhibition of OVCAR8 cells; type: functional; conditions: Homo sapiens
# SN12C = assay: Growth inhibition of SN12C cells; type: functional; conditions: Homo sapiens
# HL-60 [13] = assay: Cell cycle arrest in HL60 cells assessed as accumulation in […] phase at 6 uM; type: functional, Homo sapiens; summary of the method: as §1
# UACC-62 = assay: Growth inhibition of UACC62 cells; type: functional; conditions: Homo sapiens
# A549 = assay: Growth inhibition of A549 cells; type: functional; conditions: Homo sapiens
# MDA-MB-231 = assay: Growth inhibition of MDA-MB-231 cells; type: functional; conditions: Homo sapiens
# SK-OV-3 = assay: Growth inhibition of SKOV3 cells; type: functional; conditions: Homo sapiens
# MCF7 [14] = assay: Induction of microtubule loss in MCF7 cells after 24 hrs; type: functional, cell-based; conditions: Homo sapiens
# NIH3T3 = assay: Induction of microtubule loss in NIH/3T3 cells after 24 hrs; type: functional, cell-based; conditions: Mus musculus
# [15] = Cytotoxicity against human T24 cells after 48 hrs by SRB binding assay; type: cell-based; conditions: T-24, 48 h
# M14 = assay: Growth inhibition of M14 cells; type: functional; conditions: Homo sapiens
# OVCAR-4 = assay: Growth inhibition of OVCAR4 cells; type: functional; conditions: Homo sapiens
# SF-539 = assay: Growth inhibition of SF539 cells; type: functional; conditions: Homo sapiens
# A10 [16] = assay: Prevention of paracrystal formation in rat A10 cells at 10 uM; type: functional, cell-based
# U-251 = assay: Growth inhibition of U251 cells; type: functional; conditions: Homo sapiens
# SK-MEL-5 = assay: Growth inhibition of SK-MEL-5 cells; type: functional; conditions: Homo sapiens
# RPMI-8226 = assay: Growth inhibition of RPMI8226 cells; type: functional; conditions: Homo sapiens
# CAKI-1 = assay: Growth inhibition of CAKI1 cells; type: functional; conditions: Homo sapiens
# A10 [17] = assay: Induction of microtubule loss in rat A10 cells after 24 hrs; type: functional, cell-based; summary of the method: as §2
# HL-60 [18] = assay: Cell cycle arrest in HL60 cells assessed as accumulation in G0/G1 phase at 6 uM; type: functional, Homo sapiens; summary of the method: as §1
# HCC 2998 = assay: Growth inhibition of HCC2998 cells; type: functional; conditions: Homo sapiens
# KM12 = assay: Growth inhibition of KM12 cells; type: functional; conditions: Homo sapiens
# ACHN = assay: Growth inhibition of ACHN cells; type: functional; conditions: Homo sapiens
# MCF7 [19] = assay: Growth inhibition of Pgp deficient MCF7 cells expressing MRP1; type: functional, cell-based; conditions: Homo sapiens; summary of the method: as §3
# SNB-75 = assay: Growth inhibition of SNB75 cells; type: functional; conditions: Homo sapiens
smiles,measurement,setting,value
COc1cc(CCc2cn(Cc3ccccc3)c3nc(N)nc(C)c23)cc(OC)c1OC,GI50,HOP-92,467 nM
same,GI50,[1],581 nM
same,GI50,COLO 205,190 nM
same,GI50,NCI-H23,278 nM
same,IC50,MCF7 [2],300 nM
same,GI50,MCF7 [3],118 nM
same,GI50,TK-10,961 nM
same,GI50,Malme-3M,283 nM
same,GI50,SW-620,236 nM
same,GI50,MDA-MB-435,10.1 nM
same,GI50,RXF 393,134 nM
same,Activity,HL-60 [4],10.3%
same,GI50,SR,31.4 nM
same,GI50,MOLT-4,285 nM
same,GI50,[5],250 nM
same,Activity,Bos taurus,Dose-dependent effect
same,GI50,NCI/ADR-RES,145 nM
same,GI50,BT-549,> 1000 nM
same,GI50,MDA-N,< 10 nM
same,GI50,CCRF-CEM,58 nM
same,GI50,A498,136 nM
same,Activity,A10 [6],Active
same,GI50,OVCAR-3,28.8 nM
same,GI50,UACC-257,80.2 nM
same,GI50,SK-MEL-2,381 nM
same,GI50,PC-3,47.9 nM
same,GI50,EKVX,424 nM
same,GI50,SNB-19,273 nM
same,GI50,Hs-578T,283 nM
same,GI50,K562,84.6 nM
same,GI50,NCI-H460,162 nM
same,GI50,HCT-15,127 nM
same,GI50,SF-268,669 nM
same,GI50,IGROV-1,61.1 nM
same,GI50,OVCAR-5,> 1000 nM
same,IC50,[7],250 nM
same,IC50,[8],350 nM
same,GI50,NCI-H522,47.7 nM
same,IC50,[9],250 nM
same,GI50,SF-295,41.8 nM
same,GI50,786-0,254 nM
same,GI50,HL-60 [10],64.7 nM
same,GI50,NCI-H226,195 nM
same,GI50,HCT-116,286 nM
same,GI50,UO-31,347 nM
same,GI50,DU-145,224 nM
same,Activity,MCF7 [11],Active
same,GI50,T47D,563 nM
same,GI50,HT-29,281 nM
same,GI50,SK-MEL-28,> 1000 nM
same,IC50,[12],180 nM
same,GI50,OVCAR-8,364 nM
same,GI50,SN12C,537 nM
same,Activity,HL-60 [13],9.7%
same,GI50,UACC-62,39.9 nM
same,GI50,A549,173 nM
same,GI50,MDA-MB-231,595 nM
same,GI50,SK-OV-3,506 nM
same,Activity,MCF7 [14],Active
same,Activity,NIH3T3,Active
same,IC50,[15],280 nM
same,GI50,M14,77 nM
same,GI50,OVCAR-4,821 nM
same,GI50,SF-539,74.5 nM
same,Activity,A10 [16],inactive
same,GI50,U-251,144 nM
same,GI50,SK-MEL-5,61.1 nM
same,GI50,RPMI-8226,439 nM
same,GI50,CAKI-1,366 nM
same,Activity,A10 [17],Dose-dependent effect
same,Activity,HL-60 [18],80%
same,GI50,HCC 2998,317 nM
same,GI50,KM12,194 nM
same,GI50,ACHN,728 nM
same,IC50,MCF7 [19],280 nM
same,GI50,SNB-75,358 nM
